From PubChem
TCR-CD3 inh = human TCR-CD3 binding inhibition | inhibition, % at 9.4 µM | hit rate 0.37% among 360,000 | TAMRA-labeled TCR probe fluorescence, biochemical; in the data active means inhibition above about 19%;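 further: recombinant mutant TCR 2C K166C tagged with TAMRA read by polarization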
PRMT1 FP inh = inhibitors of human PRMT1 | hit rate 1.3% among 370,000 | AID 652257 | recombinant PRMT1, activity-based probe fluorescence polarization | Q99873 | inhibition, % at 2.79 µM;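 active means inhibition above about 21% made by adding two undisclosed values, limit read from the data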
SIAE primary = blocks human sialic acid acetylesterase | Q9HAT2 | SIAE FP-Rh probe binding, fluorescence polarization | inhibition, % at 9.66 µM | hit rate 0.69% among 370,000 | AID 1053197;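 active means inhibition above a cutoff: mean of compounds within the control limits plus 3 SD of those, cut at about 17% in these data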
Target sequence (Q9HAT2 whole entry, looked up): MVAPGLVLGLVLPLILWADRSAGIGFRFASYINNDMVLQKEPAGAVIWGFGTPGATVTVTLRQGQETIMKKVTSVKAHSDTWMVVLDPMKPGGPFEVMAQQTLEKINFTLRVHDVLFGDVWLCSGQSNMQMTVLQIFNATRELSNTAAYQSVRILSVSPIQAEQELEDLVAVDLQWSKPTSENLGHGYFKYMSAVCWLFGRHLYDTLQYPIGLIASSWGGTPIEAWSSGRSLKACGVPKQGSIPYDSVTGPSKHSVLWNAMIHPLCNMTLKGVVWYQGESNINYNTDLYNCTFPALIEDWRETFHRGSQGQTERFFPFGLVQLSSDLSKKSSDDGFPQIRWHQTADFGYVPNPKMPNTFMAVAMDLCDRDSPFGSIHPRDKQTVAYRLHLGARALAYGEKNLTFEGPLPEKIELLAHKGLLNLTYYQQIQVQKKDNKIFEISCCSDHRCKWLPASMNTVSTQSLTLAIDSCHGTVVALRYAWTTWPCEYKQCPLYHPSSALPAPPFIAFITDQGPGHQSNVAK
mABHD4 FP = inhibitors of mouse ABHD4 | AID 720543 | purified mABHD4, FP-Rh probe fluorescence polarization | hit rate 0.54% among 370,000 | inhibition, % at 8.92 µM | Q8VD66;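 active means inhibition exceeding the mean over every tested compound plus 3 SD, cut at about 30% in these data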
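Test system: mABHD4 protein; Read-out basis: % inhibition; Incubation: 45 min + 60 min at 25 °C; Repeats: single replicate; Technique: fluorescence polarization with parallel and perpendicular emission, 525/598 nm; Compound: 8.92 µM, single dose; Benchmarks: full inhibition S159A mutant plus DMSO, zero as sample-well median.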
HTRA1 inhibitor = HTRA1 (human) protease inhibition; Q92743; recombinant HTRA1, FP-rhodamine activity-based probe, fluorescence polarization; inhibition, % at 5.96 µM; hit rate 0.5% among 340,000; AID 504803; in the data active means inhibition above about 36%
PRMT1 confirm = confirmation of human PRMT1 inhibitors; shares compounds with PRMT1 FP inh; recombinant His-PRMT1, activity-based probe fluorescence polarization; inhibition, % at 2.79 µM; hit rate 42% among 3,300;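 active means mean inhibition across replicates above the hit cutoff derived for the earlier primary screen, cut at about 22% in these data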
Numbers stand for hits; . = inactive; / = not tested or not shown. An excerpt weighted towards active compounds, which were near 2.7% of everything screened.

SMILES	TCR-CD3 inh	PRMT1 FP inh	SIAE primary	mABHD4 FP	HTRA1 inhibitor	PRMT1 confirm
CSC1=NSC2=NC(=O)/C(=C\c3coc4ccccc4c3=O)C(=N)N12	.	31.1	.	.	.	71.6
Cc1ccc(-c2cc(C(=O)Nc3ccccc3C)c3ccccc3n2)o1	.	44	.	.	.	.
O=C(Nc1cc(S(=O)(=O)N2CCOCC2)ccc1N1CCCC1)c1ccccc1C(F)(F)F	.	.	.	.	/	/
Nc1c(C(=O)Nc2ccccc2)sc2nc(-c3cccnc3)ccc12	.	40	.	.	/	.
COc1ccc(-c2nc(CSCC(=O)NC3CCCc4ccccc43)c(C)o2)cc1 (stereo not given)	.	29	.	.	.	26
CC1CN(C(=O)CCC(=O)N2CCOCC2)c2ccccc2O1 (stereo not given)	.	.	.	.	.	/
CCOC(=O)c1ccc(NC(=S)N2CCSC2c2ccc(Cl)cc2)cc1 (stereo not given)	.	84	.	.	.	.
Cc1ccc2[nH]c(=O)c(C(c3nnnn3C3CCCC3)N3CCCc4ccccc43)cc2c1 (stereo not given)	.	35	.	.	.	.
O=C(CNC(=O)c1ccccc1)NCC(=O)OCC(=O)c1ccc([N+](=O)[O-])cc1	.	35	.	.	.	49
C=CCN1C(=O)N/C(=C/c2ccc(N3CCOCC3)o2)C1=O	.	.	.	.	/	/
O=C(CSC1=NCCN1)Nc1cccc([N+](=O)[O-])c1	.	34	.	.	.	.
CCOC(=O)CC(S(=O)(=O)c1ccccc1)S(=O)(=O)c1ccccc1	.	79	.	.	.	58
Nc1nc(-c2ccco2)cs1	.	.	.	.	.	/
CCOC(=O)N(C)[C@H]1C[C@H]2c3[nH]c4c(-c5cccc(C)c5)cccc4c3CCN2C[C@H]1[C@H](C)O	/	.	.	.	/	/
CN1CCc2c(sc3c2C(=O)NC(c2cn(Cc4ccccc4)c4ccccc24)N3)C1 (stereo not given)	.	.	.	.	.	/
Cc1ccc(C(=O)Nc2ncc3c(n2)CC(c2ccco2)CC3=O)cc1 (stereo not given)	.	33	.	.	.	.
COc1ccc(/C=C2\CCC(C3CCCC3)C2=O)cc1 (stereo not given)	.	.	.	.	.	/
N#Cc1ccc(-c2ccco2)nc1SCc1ccccc1	.	.	.	.	.	/
Cc1c(C(=O)NCc2ccco2)sc(=O)n1Cc1ccc(S(C)(=O)=O)cc1	.	.	.	.	/	/
O=[N+]([O-])c1cnc(Sc2ccncn2)c([N+](=O)[O-])c1	.	71	.	.	.	90
CC(C)(CNC(=O)c1cccc(S(=O)(=O)Nc2ccc(SC(F)F)cc2)c1)N1CCOCC1	.	46	.	.	.	66
O=C1COc2ccccc2C(c2nnnn2-c2ccc3ccccc3c2)N1C1CC1 (stereo not given)	/	.	.	.	/	/
Nc1nc(SCC(=O)Nc2cccc([N+](=O)[O-])c2)n[nH]1	.	.	.	.	.	/
CCc1ccc([C@@H]2C[C@H]3[C@@H](CN2S(=O)(=O)c2ccc(C)cc2)C(=O)C[C@@H](c2ccc(Cl)cc2)N3S(=O)(=O)c2ccc(C)cc2)cc1	.	.	.	.	/	/
Cc1cccc(C2NC(=O)c3c(sc(C)c3C)N2)c1O (stereo not given)	.	53	.	.	.	.
SMILES	TCR-CD3 inh	PRMT1 FP inh	SIAE primary	mABHD4 FP	HTRA1 inhibitor	PRMT1 confirm
O=C(c1ccc(-c2ccc([N+](=O)[O-])cc2)o1)N1CCCCCCC1	.	31	.	.	.	.
O=c1oc2cc(O)ccc2s1	.	86	.	.	.	33
O=C(CSc1ccc(-c2ccco2)nn1)NCc1ccc(Cl)cc1	.	44	.	.	.	.
COC(=O)c1cc(-c2ccc(C)o2)nc2ccccc12	.	42	.	.	.	24
COc1ccc(/C=C(\C#N)C(=O)Nc2cccc3ncccc23)cc1OC	.	.	.	.	.	/
O=C1CC(N2CCC(c3nc4ccccc4[nH]3)CC2)C(=O)N1Cc1ccccc1 (stereo not given)	.	33	.	.	.	.
Cn1c(N)c(C(=O)NCc2ccccc2)sc1=S	.	25.6	.	.	.	.
O=C(O)COc1ccccc1C=NNC(=O)Cc1cc(=O)[nH][nH]1	/	.	.	.	/	/
Cc1ccc(NS(=O)(=O)c2cccc(C(=O)NC3CCN(Cc4ccccc4)CC3)c2)cc1	.	.	.	.	.	/
Cc1cccc(-c2cccc3c4c([nH]c23)[C@@H]2C[C@H](N(C)C(=O)c3ccccc3F)[C@H]([C@H](C)O)CN2CC4)c1	/	.	.	.	/	/
COc1ccc(N2C(=O)c3cccc4c(N(C)CCO)ccc(c34)C2=O)cc1	.	29	.	.	.	24
CCSc1nc(=S)cc(C)[nH]1	.	69	.	.	.	41
O=[N+]([O-])c1ccc(O)c(N=Cc2sc3ccccc3c2O)c1	.	65.9	.	.	.	44.5
CC(C)=CC([C@]12C[C@H](CO)N[C@@H]1Nc1ccccc12)S(=O)(=O)c1ccccc1 (stereo not given in full)	/	.	.	.	/	/
Cc1n[nH]c(=S)n(NC(=O)CC(=O)Nn2c(=S)[nH]nc(C)c2=O)c1=O	.	.	.	.	.	/
O=[N+]([O-])c1cc([N+](=O)[O-])c(Oc2cc(Cl)ccc2Cl)cc1NC1CCCCCCC1	.	.	.	.	.	/
CCC(C)(C)n1nnnc1C(c1ccc(O)c(OC)c1)N1CCN(c2nc3ccccc3s2)CC1 (stereo not given)	.	36	.	.	.	36
CC1(C(=O)NS(=O)(=O)c2ccc(F)cc2F)CCN1C(=O)C1CCCCC1 (stereo not given)	.	.	.	.	/	/
OCC[C@@H]1C[C@H](O)[C@@H](O)[C@]2(OCc3ccc(CO)cc32)O1	.	.	.	.	/	/
CCOC(=O)C1=C(N)Oc2c(c(=O)[nH]c3ccccc23)C1c1ccccc1 (stereo not given)	.	58	.	.	.	.
O=C(NCc1ccc(Cl)cc1)c1ccc(Cn2cc(C(F)(F)F)ccc2=O)cc1	.	72	.	.	.	64
O=C1c2ccccc2C(=O)N1SC1CCCCC1	.	63	.	.	.	73
CC(=O)OC(C)[C@H]1CC[C@H]2[C@@H]3CC[C@H]4C[C@@H](OC(C)=O)CC[C@]4(C)C3=CC[C@]12C (stereo not given in full)	.	.	.	.	.	/
COc1cccc(CNC(=O)CSc2ccc(-c3ccco3)nn2)c1	.	.	.	.	.	/
Cc1cc(C)n2c(=S)[nH]nc2n1	.	56	.	.	.	91
Cc1cc(Br)cn2c(Cc3ccccc3)c(-c3ccccc3)nc12	.	.	.	.	/	/
Oc1ccc(Nc2nc(-c3ccc4ccccc4c3)cs2)cc1	.	.	.	.	.	/
CCC1(c2ccccc2)NC(=O)N(CC(=O)Nc2ccc(OC)nc2)C1=O (stereo not given)	.	58	.	.	.	55
O=C(CSc1nccc(=O)[nH]1)Nc1ccc(S(=O)(=O)N2CCOCC2)cc1	.	49	.	.	.	.
COc1cccc(NC(=O)c2cc(-c3ccc(C)o3)nc3ccccc23)c1	.	.	.	.	.	/
